Source: PubChem (The Scripps Research Institute Molecular Screening Center)
The list is not random: actives were taken first. Their share in the collection is about 2.8%.
ABHD4 inh: inhibits mouse alpha/beta hydrolase domain 4. purified mABHD4, FP-Rh probe fluorescence polarization. inhibition, % at 8.92 µM. hit rate 0.54% among 370,000;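 active means inhibition exceeding the mean over every tested compound plus 3 SD, cut at about 30% in these data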
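system = mouse ABHD4 enzyme, wild type | medium = HEPES pH 7.0, NaCl, Pluronic buffer | also added = FP-Rh probe | incubation = Enzyme–compound pre-incubation 45 min, then probe 60 min, both 25 °C | technique = fluorescence polarization, excitation 525 nm, emission 598 nm, BODIPY TMR filters | controls = S159A mutant high control, sample median low control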
PAFAH1B3 FP inh: PAFAH1B3 (human) inhibition; recombinant PAFAH1B3, FP-rhodamine probe, fluorescence polarization; inhibition, % at 3.39 µM; hit rate 0.28% among 340,000; AID 492972;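 active means inhibition above the screen-wide average of all tested compounds plus 3 SD, cut at about 25% in these data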
pPAFAH FP inh: pPAFAH (human) enzyme inhibition. Q13093. recombinant pPAFAH, FP-rhodamine probe fluorescence polarization. inhibition, % at 3.39 µM. AID 463082. hit rate 1.5% among 330,000;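 active means inhibition above the mean inhibition across the screen plus 3 SD, cut at about 25% in these data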;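 further: inhibitors block binding of the rhodamine activity-based probe so polarization drops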
PAFAH1B2 FP inh: PAFAH1B2 (human) inhibition; recombinant PAFAH1B2, FP-rhodamine activity probe, fluorescence polarization; inhibition, % at 3.39 µM; hit rate 1.2% among 340,000; AID 492953;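 active means inhibition above the mean of all tested compounds plus 3 SD, cut at about 24% in these data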
PAFAH2 inh: inhibitors of human PAFAH2 | Q99487 | recombinant PAFAH2, FP-rhodamine activity probe, fluorescence polarization | inhibition, % at 3.39 µM | hit rate 0.99% among 340,000 | AID 492956;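 active means inhibition above the mean over all tested compounds plus 3 SD, cut at about 30% in these data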;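 further: inhibitors block probe labeling of enzyme so polarization drops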
HTRA1 inhibitor: inhibitors of human serine peptidase HTRA1 | hit rate 0.5% among 340,000 | AID 504803 | Q92743 | recombinant HTRA1, FP-rhodamine activity-based probe, fluorescence polarization | inhibition, % at 5.96 µM; in the data active means inhibition above about 36%
Target sequence (Q92743 whole entry, looked up): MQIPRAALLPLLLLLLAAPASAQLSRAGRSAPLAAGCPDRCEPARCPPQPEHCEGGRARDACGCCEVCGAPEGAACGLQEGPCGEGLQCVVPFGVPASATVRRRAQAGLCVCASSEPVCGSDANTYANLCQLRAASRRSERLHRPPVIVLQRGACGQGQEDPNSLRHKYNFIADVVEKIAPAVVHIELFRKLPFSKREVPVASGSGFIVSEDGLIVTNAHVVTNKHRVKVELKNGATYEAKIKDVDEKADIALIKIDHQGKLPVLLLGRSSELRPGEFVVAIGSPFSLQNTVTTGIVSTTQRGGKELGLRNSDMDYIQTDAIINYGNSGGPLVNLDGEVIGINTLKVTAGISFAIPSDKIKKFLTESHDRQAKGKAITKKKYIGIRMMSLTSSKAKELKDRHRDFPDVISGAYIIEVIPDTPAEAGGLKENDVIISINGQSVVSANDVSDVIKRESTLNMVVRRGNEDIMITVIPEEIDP
pPAFAH confirm: pPAFAH (human) inhibition, confirmed. recombinant pPAFAH, FP-Rh probe fluorescence polarization. shares compounds with pPAFAH FP inh. AID 463230. inhibition, % at 3.39 µM. hit rate 72% among 2,300;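 active means mean inhibition of the triplicate above the hit cutoff set for the earlier primary screen, cut at about 25% in these data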
Of the large screens only hits and unclear results are named; the others gave an inactive call (follow-up assays come after a bar, where shown).

N#Cc1ccc(Nc2nc(-c3ccc(O)cc3O)cs2)cc1C(F)(F)F	PAFAH1B3 FP inh 26, pPAFAH FP inh 35 (no result: ABHD4 inh) | pPAFAH confirm 27
CCc1cc(=O)oc2cc(C)c(CN3CCCC(C)C3)c(O)c12 (configuration not stated)	pPAFAH FP inh 52 | pPAFAH confirm inactive
Cc1cccc(NC(=O)CN2CCN(C(=O)CNC(=O)Cc3cccc4ccccc34)CC2)c1C	pPAFAH FP inh 48 | pPAFAH confirm inactive
O=S(=O)(Nc1ccc(Cl)cc1)c1ccc(N2CCOCC2)c(NC(=S)NCCN2CCOCC2)c1	pPAFAH FP inh 58 | pPAFAH confirm 59
CCC(CC)C1C(C#N)=C(N)Oc2cc(C)oc(=O)c21 (configuration not stated)	none
Cc1cc(-c2n[nH]c(=S)n2N=Cc2ccc(O)cc2)n[nH]1	none (no result: PAFAH1B3 FP inh, pPAFAH FP inh, PAFAH1B2 FP inh, PAFAH2 inh, HTRA1 inhibitor)
COc1ccc(-c2nc(-c3cccnc3)no2)cc1OC	none
CCN(CC)C(=O)CSc1nc2c(sc(=S)n2CC)c(=O)n1-c1ccccc1	none
O=C(Nc1nc2ccccc2[nH]1)C12CC3CC(CC(C3)C1)C2	PAFAH1B2 FP inh 28.5
O=C1c2cccc3cccc(c23)C(=O)N1Cc1ccccc1	none
Nc1c(C(=O)N2CCN(c3ccccc3)CC2)nnn1Cc1ccc(Cl)cc1	none (no result: PAFAH1B3 FP inh, pPAFAH FP inh, PAFAH1B2 FP inh, PAFAH2 inh, HTRA1 inhibitor)
COc1cc(C(=O)NC2CCCCN(Cc3cccc(C(F)(F)F)c3)C2=O)cc(OC)c1OC (configuration not stated)	none (no result: PAFAH1B3 FP inh, pPAFAH FP inh, PAFAH1B2 FP inh, PAFAH2 inh, HTRA1 inhibitor)
COc1cc([N+](=O)[O-])ccc1-c1ccc(/C=N/NC(N)=O)o1	pPAFAH FP inh 67 | pPAFAH confirm inactive
O=C(O)c1ccccc1NS(=O)(=O)c1ccc(NN=Cc2ccccc2F)c([N+](=O)[O-])c1	pPAFAH FP inh 51.1
COc1cc(OC)c(OC)cc1/C=C1\Oc2cc(OCC(=O)N3Cc4ccccc4C[C@H]3C(=O)O)ccc2C1=O	pPAFAH FP inh 37 (no result: ABHD4 inh) | pPAFAH confirm 44
CC(=O)N1CCN(c2ccc(N3CCN(Cc4ccccc4)[C@@H](C)C3)c(C)c2)[C@H](C)C1	none (no result: PAFAH1B3 FP inh, pPAFAH FP inh, PAFAH1B2 FP inh, PAFAH2 inh, HTRA1 inhibitor)
CCCCNS(=O)(=O)CC1NCc2ccccc21 (configuration not stated)	none (no result: PAFAH1B3 FP inh, pPAFAH FP inh, PAFAH1B2 FP inh, PAFAH2 inh, HTRA1 inhibitor)
Cc1ccccc1NC(=O)NCCc1ccc(Cl)cc1	PAFAH1B2 FP inh 29
COc1ccc(OC)c(C2C(C#N)=C(N)Oc3cc(N)ccc32)c1 (configuration not stated)	pPAFAH FP inh 36 | pPAFAH confirm inactive
COC(=O)CCC(=O)OC1(C)C(=O)C2=COC(c3ccc(OC)cc3)=CC2=C(Br)C1=O (configuration not stated)	pPAFAH FP inh 35 (no result: ABHD4 inh, PAFAH1B3 FP inh, PAFAH1B2 FP inh, PAFAH2 inh, HTRA1 inhibitor) | pPAFAH confirm inactive
O=C1NC[C@@H](c2ccccc2)OC(=O)[C@@H](Cc2ccc(F)cc2)CC/C=C/C[C@H]1CC(=O)N(CCO)Cc1ccccc1	PAFAH1B2 FP inh 66
O=C1/C(=C/c2ccco2)Oc2c1ccc(O)c2CN1CCCCC1	pPAFAH FP inh 37 | pPAFAH confirm inactive
CC(=O)c1cc(-c2cccc(C(C)C)c2)c(=O)n2c1CCC2	none (no result: PAFAH1B3 FP inh, pPAFAH FP inh, PAFAH1B2 FP inh, PAFAH2 inh, HTRA1 inhibitor)
CN1CC=C(c2ccccc2)N(c2ccccc2)C1=O	none (no result: PAFAH1B3 FP inh, pPAFAH FP inh, PAFAH1B2 FP inh, PAFAH2 inh, HTRA1 inhibitor)
COCCCNC(=O)C[C@H]1C[C@@]2(C(=O)OC)C(=C[C@H](C(C)(C)C)O[C@@H]2C)N(Cc2ccco2)C1=O	none (no result: PAFAH1B3 FP inh, pPAFAH FP inh, PAFAH1B2 FP inh, PAFAH2 inh, HTRA1 inhibitor)
Cc1cccc(CCNC(=O)Cn2ncc3c2-c2cc(C)ccc2OC3)c1	none (no result: PAFAH1B3 FP inh, pPAFAH FP inh, PAFAH1B2 FP inh, PAFAH2 inh, HTRA1 inhibitor)
CC(C)C[C@H](NC1(C(=O)NCCc2c[nH]c3ccccc23)CCC1)C(=O)NCCCc1ccccc1	none (no result: PAFAH1B3 FP inh, pPAFAH FP inh, PAFAH1B2 FP inh, PAFAH2 inh, HTRA1 inhibitor)
CC(=O)Nc1ccc(NC(=O)CC2Nc3cccc4cccc(c34)NC2=O)cc1 (configuration not stated)	none
N#Cc1ccc(/C=C2\CC3(OC(=O)c4ccccc4)CCCN2C3)cc1 (configuration not stated)	none (no result: PAFAH1B3 FP inh, pPAFAH FP inh, PAFAH1B2 FP inh, PAFAH2 inh, HTRA1 inhibitor)
CC(C)Oc1ccc(CNCCC2(C(C)C)CCOC(C)(C)C2)cc1 (configuration not stated)	pPAFAH FP inh 57 | pPAFAH confirm inactive
O=C1NC[C@H](c2ccccc2)OC(=O)[C@@H](Cc2ccc(F)cc2)C/C=C\C[C@H]1CC(=O)N(CCO)Cc1ccccc1	none
O=C1NC[C@@H](c2ccccc2)OC(=O)[C@H](Cc2ccc(F)cc2)C/C=C\C[C@H]1CC(=O)N(CCO)Cc1ccccc1	PAFAH1B2 FP inh 29
O=C1COc2ccc(C(=O)COC(=O)/C=C/c3ccc(Br)o3)cc2N1	pPAFAH FP inh 39 | pPAFAH confirm inactive
Oc1ccc(CNc2ccccc2)c2cccnc12	PAFAH1B3 FP inh 26.0 (no result: ABHD4 inh)
